This is a sample that favours compounds with a hit; in the whole collection about 3.1% have one here.
Cneo AK release: Cryptococcus neoformans lysis via adenylate kinase release; AID 651654; lysis activity, % at 15 µM; C. neoformans lysis, adenylate kinase release luminescence, 4 h; normalised: neutral wells 0, clomiphene wells 100; actives 0.2% (n = 360,000);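 active = mean lysis activity across replicates of at least 80%, whatever share of replicates individually reach that level; inactive = mean lysis activity below 80%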
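Material: C. neoformans cells | Amount: Yeast cell density of 5 × 10^6 cells/mL | Medium: Fresh YPD growth medium | Dosing: Single dose | Times: Static 4 h at 37 °C with compound, 1 h detection | Detection: AK luminescence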
DENV2 CPE: inhibitors of DENV2 cytopathic effect; DENV2-infected cells, cytopathic effect rescue, plate reader; CPE inhibition, % at 9.99 µM; actives 1.7% (n = 350,000); in the data active = CPE inhibition above about 20%, passing the limit was not always enough; inconclusive = no clear call, values can overlap the other calls; tested in BHK-21 cells;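 also: 0% = median of neutral control wells and 100% = median of positive control wells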
Ecoli rRNA inh: selective bacterial rRNA inhibition in E. coli. actives 1.6% (n = 350,000). GFP signal change (wild-type ribosome), % (concentration not given with the values). AID 720706. E. coli WT GFP vs humanized-ribosome RFP mutants, fluorescence, 24 h; active compounds read low; DMSO median 0, no signal -100;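 active = significant combined selectivity score with lowered wild-type GFP, culture density cut under 30%, mutant RFP and density less affected; inactive = any of these conditions unmet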
miR122 inh: blocks miR-122 activity in Huh7 sensor cells; activation (reporter increase), % at 12.5 µM; actives 0.3% (n = 340,000); Huh7 miR-122 Renilla luciferase sensor, 48 h; neutral wells = 0, positive control = 100;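 active = mean replicate activation score at least 90 and every replicate individually at or above 90; inconclusive = only one of the two criteria met; inactive = neither criterion met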;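 also: higher luciferase means less miR-122 activity so hits act as miR-122 inhibitors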
E-selectin induc: E-selectin induction on HUVECs | actives 0.37% (n = 260,000) | activation, % at 7.58 µM | P16581 | HUVEC E-selectin immunofluorescence imaging; normalized: neutral wells 0, TNF-alpha wells 100;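 active = mean E-selectin-positive cell signal at least 10% of the positive control, reached in at least 60% of replicates, without over 20% cell loss; inconclusive = no rule given, readout overlaps actives, possibly toxicity-flagged; inactive = the rest, including those meeting only one limit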
Target sequence (P16581 whole entry, looked up): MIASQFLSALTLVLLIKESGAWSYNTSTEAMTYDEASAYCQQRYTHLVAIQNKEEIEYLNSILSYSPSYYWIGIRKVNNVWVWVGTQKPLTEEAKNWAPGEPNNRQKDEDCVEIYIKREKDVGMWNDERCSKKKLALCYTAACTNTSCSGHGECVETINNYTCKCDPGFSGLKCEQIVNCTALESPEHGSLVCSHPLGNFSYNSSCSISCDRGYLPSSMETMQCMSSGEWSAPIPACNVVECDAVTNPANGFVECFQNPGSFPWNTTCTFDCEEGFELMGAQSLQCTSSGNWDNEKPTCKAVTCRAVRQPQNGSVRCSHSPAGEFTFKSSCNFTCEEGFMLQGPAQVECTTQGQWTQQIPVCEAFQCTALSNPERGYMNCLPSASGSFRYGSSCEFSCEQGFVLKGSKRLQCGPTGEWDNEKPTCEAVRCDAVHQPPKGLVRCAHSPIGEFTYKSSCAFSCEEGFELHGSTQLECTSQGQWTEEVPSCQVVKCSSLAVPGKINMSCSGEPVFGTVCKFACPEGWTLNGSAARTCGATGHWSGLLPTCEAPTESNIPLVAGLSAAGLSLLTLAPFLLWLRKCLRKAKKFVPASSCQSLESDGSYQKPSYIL
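assay system = HUVEC, human umbilical vein endothelial cells | input = 3,000 HUVEC seeded per well | medium = EGM-2 growth medium on 0.1% gelatin-coated wells | dosing = one compound dose added by pin transfer | signal = immunofluorescence imaging | read-out basis = % PE-positive cells | control set = TNF-alpha, DMSO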
* marks the source's active call; other numbers are inactive results; u = inconclusive; x = not tested or not shown; ! = a repeat was not active; [ ] = remark or other dose.

SMILES	Cneo AK release	DENV2 CPE	Ecoli rRNA inh	miR122 inh	E-selectin induc
COC(=O)Cc1c(O)ccn(CCc2ccc(OC)c(OC)c2)c1=O	0	-5	12	-1	x
O=C(C[C@H]1C=C[C@H](NC(=O)C2CCOCC2)[C@@H](CO)O1)NCc1ccccc1Cl	x	-1	4	x	-1
CCCC(=O)Nc1ccc2c(c1)C(=O)N(C)C[C@H](OC)[C@H](C)CN(Cc1ccc(-c3ccccn3)cc1)[C@@H](C)CO2	0	28*	-4	x	0
O=C(NNS(=O)(=O)c1ccc(Cl)cc1)c1cccc(S(=O)(=O)N2CCOCC2)c1	-8	14	4	249*	x
O=C(NC[C@@H]1CC[C@@H]2[C@@H](CN2C(=O)CN2CCOCC2)O1)NC1CCCCC1	x	10	x	x	x
COc1ccc2c3c([nH]c2c1)[C@@H](CO)N(C(=O)CN(C)C)CC31CCN(Cc2ccccc2)CC1	x	x	7	x	x
OC[C@@H]1[C@@H](c2ccc(-c3cccc(F)c3)cc2)[C@@H]2CN(CCC(F)(F)F)CCCCN12	-2	0	-58	7[16.7 µM]	0
C[C@@H]1CCCCO[C@H](CN(C)S(=O)(=O)c2ccccc2)[C@H](C)CN([C@@H](C)CO)C(=O)c2cc(NC(=O)Nc3ccc(F)cc3)ccc2O1	0	-12	-2	1[16.7 µM]	0
CCCC#Cc1cnc2c(c1)C(=O)N([C@H](C)CO)C[C@H](C)[C@@H](CN(C)C(=O)C1CCC1)O2	-1	5	2	-2[16.7 µM]	0
O=C(N/N=C/c1ccc(N2CCOCC2)cc1)c1ccc(NS(=O)(=O)c2cccs2)cc1	-2	x	-6	-3	0
CC(=O)Nc1ccc(NS(=O)(=O)c2ccc3ccccc3c2)cc1	-9	x	x	105*	x
C/C=C/c1ccc([C@@H]2[C@@H](CO)N(C(=O)C3CC3)[C@H]2CN(C)C(=O)CC)cc1	2	1	0	-18[16.7 µM]	0
CCCC(=O)Nc1ccc2c(c1)OC[C@@H](C)N(Cc1ccccn1)C[C@H](C)[C@H](OC)CN(C)C2=O	0	-3	-3	x	0
COc1ccc2c3c([nH]c2c1)[C@@H](CO)N(C(=O)c1cccnc1)CC31CN(Cc2ccccc2)C1	x	35*	2	x	0
CCC(=O)N(CC)C[C@@H]1[C@@H](c2ccccc2)[C@H](CO)N1C(C)=O	2	20*	1	-7[16.7 µM]	10
CC(=O)c1sc(NC(=O)c2ccccc2)nc1-c1ccccc1	x	5	-20*	x	2
COc1ccc(C(=O)C2CCN(C(=S)NCCc3ccc(OC)c(OC)c3)CC2)cc1	x	-6	-25*	x	0
CNC(=O)C[C@H]1CC[C@@H]2[C@H](COc3ccc(NC(=O)Nc4ccc(C)cc4)cc3C(=O)N2C)O1	4	4	0	1[16.7 µM]	0
O=C(C1CCC1)N1CC2(C1)[C@@H](c1ccccc1)[C@H](CO)N2C(=O)CC1CC1	x	8	2	x	0
Cc1ccc(S(=O)(=O)Oc2cccc(/C=N/Nc3ccc(C(=O)O)cc3)c2)cc1	0	-4	-28*	1	x
COc1ccc(NC(=O)N(C)C[C@@H]2Oc3ccc(NC(=O)Nc4ccccc4)cc3CC(=O)N([C@@H](C)CO)C[C@@H]2C)cc1	59	25*	2	-9[16.7 µM]	0
CCCC(=O)Nc1ccc2c(c1)C(=O)N(C)[C@H]1CC[C@@H](CC(=O)NCC(F)(F)F)O[C@H]1CO2	-5	0	0	143*[16.7 µM]	0
Cc1cc(NC(=O)CSc2nc(Cc3ccccc3)c(C)[nH]2)no1	-4	0	1	1	x
O=C(C1CCCC1)N1C[C@H]2[C@@H](c3ccccc31)[C@H](CO)N2C(=O)c1cccnc1	-5	u	-2	-12[16.7 µM]	0
Cc1ccc(S(=O)(=O)N2C[C@@H]3[C@H]4CC[C@H](C4)[C@@H]3[C@@H](C)[C@@H]2c2ccn([Si](C(C)C)(C(C)C)C(C)C)c2)cc1	-1	25*	3	-3	0
SMILES	Cneo AK release	DENV2 CPE	Ecoli rRNA inh	miR122 inh	E-selectin induc
Cc1ccc(C(=O)Nc2sc3c(c2C(=O)O)CCCC3)o1	-1	-6	-25*	x	0
CCOc1ccc(S(=O)(=O)NCCN2CCOCC2)c2ccccc12	0	x	x	108*	x
COc1ccc(OCCn2cc(/C=N/NC(=O)c3ccncc3)c3ccccc32)cc1	x	5	-20*	x	-3
Cc1ccc(-n2c(-c3ccccc3)c[n+]3c2CCc2ccccc2-3)c(C)c1	x	1	-53*	x	-1
C[C@@H]1CN([C@@H](C)CO)C(=O)c2cc(-c3cccc(F)c3)cnc2O[C@@H]1CN(C)C(=O)C1CC1	x	x	6	-7[16.7 µM]	2
C[C@H](CO)N1C[C@H](C)[C@@H](CN(C)Cc2ccccc2)Oc2ccc(NS(C)(=O)=O)cc2CC1=O	0	-1	-1	-3[16.7 µM]	0
COc1ccc(-c2nnc3n2CCCCC3)cc1OC	0	-8	-1	-3	35*
CCC(=O)N1CC(=O)N2[C@H](CO)[C@H](c3ccc(C#CC(C)C)cc3)[C@@H]2C1	x	x	8	x	x
CO[C@@H]1CN(C)C(=O)c2cc(NC(C)=O)ccc2OC[C@H](C)N(Cc2cccc(F)c2)C[C@@H]1C	6	0	3	x	0
CCCNC(=O)C1(C)CCN(C(=O)c2ccc3sccc3c2)C1 (stereo not drawn)	1	-4	-2	0	0
CC(=O)N(C)C[C@H]1Oc2ccc(N(C)C)cc2C(=O)N(C)C[C@@H]1C	x	x	1	x	x
CCN(CC(=O)Nc1c(F)cccc1F)C(=O)C1CCN(S(=O)(=O)c2ccc(F)cc2)CC1	1	28*	8	x	x
COc1ccc2c3c(n(C)c2c1)[C@H](CO)N(C(C)=O)CC31CCN(C(=O)NC(C)C)CC1	x	u	3	x	0
CN1C(=O)c2cc(NS(=O)(=O)c3cccc(F)c3)ccc2OC[C@H]2O[C@@H](CC(=O)O)CC[C@@H]21	-2	71*	0	-4[16.7 µM]	0
Cc1ccc(C2CN(C)C3(C(=O)Nc4ccccc43)C23COc2ccccc2C3=O)cc1 (stereo not drawn)	-2	x	x	295*	x
CC(=O)c1ccc(NC(=O)c2cc(Cl)sc2Cl)cc1	x	-6	-30*	x	0
CO[C@H]1CN(C)C(=O)c2ccc(NC(=O)Nc3ccccc3)cc2OC[C@H](C)N(C(C)=O)C[C@H]1C	0	-7	0	1[16.7 µM]	0
